Data reported in ChEMBL document CHEMBL1777707, “Structure-based design, synthesis, and nonalcoholic steatohepatitis (NASH)-preventive effect of phenylpropanoic acid peroxisome proliferator-activated receptor (PPAR) α-selective agonists” (Bioorg Med Chem, 2011).
Active and inactive are the calls of the source. The calls are words filed in the database; no cut-off is given here.

Key:
[1] = biological target: T1, Peroxisome proliferator-activated receptor alpha (Homo sapiens, UniProt Q07869); test: Agonist activity at Gal4-fussed PPARalpha expressed in human HEK293 cells by reporter gene assay; assay type: functional, cell-based
T1 sequence (Q07869 whole entry): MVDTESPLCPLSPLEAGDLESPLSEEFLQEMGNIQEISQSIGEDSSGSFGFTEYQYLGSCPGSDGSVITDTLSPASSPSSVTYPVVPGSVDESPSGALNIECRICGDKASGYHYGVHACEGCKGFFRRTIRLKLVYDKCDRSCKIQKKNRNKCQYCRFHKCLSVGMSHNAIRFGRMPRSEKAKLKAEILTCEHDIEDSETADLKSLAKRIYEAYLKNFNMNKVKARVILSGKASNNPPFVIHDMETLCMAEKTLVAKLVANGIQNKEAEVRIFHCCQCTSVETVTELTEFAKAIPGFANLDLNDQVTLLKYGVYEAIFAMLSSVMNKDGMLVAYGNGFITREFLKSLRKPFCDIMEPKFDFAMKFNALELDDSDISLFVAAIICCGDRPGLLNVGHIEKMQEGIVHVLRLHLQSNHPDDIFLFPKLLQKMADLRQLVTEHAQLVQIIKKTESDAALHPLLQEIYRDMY
How it was run: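 Transient transfection of HEK-293 cells with PPAR-GAL4 chimeric receptor plus reporter. EC50 is the molar concentration giving 50% of maximal reporter activity; racemates tested as such.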

[2] = biological target: T2, Peroxisome proliferator-activated receptor delta (Homo sapiens, UniProt Q03181); test: Agonist activity at Gal4-fussed PPARdelta expressed in human HEK293 cells by reporter gene assay; assay type: functional, cell-based
T2 sequence (Q03181 whole entry): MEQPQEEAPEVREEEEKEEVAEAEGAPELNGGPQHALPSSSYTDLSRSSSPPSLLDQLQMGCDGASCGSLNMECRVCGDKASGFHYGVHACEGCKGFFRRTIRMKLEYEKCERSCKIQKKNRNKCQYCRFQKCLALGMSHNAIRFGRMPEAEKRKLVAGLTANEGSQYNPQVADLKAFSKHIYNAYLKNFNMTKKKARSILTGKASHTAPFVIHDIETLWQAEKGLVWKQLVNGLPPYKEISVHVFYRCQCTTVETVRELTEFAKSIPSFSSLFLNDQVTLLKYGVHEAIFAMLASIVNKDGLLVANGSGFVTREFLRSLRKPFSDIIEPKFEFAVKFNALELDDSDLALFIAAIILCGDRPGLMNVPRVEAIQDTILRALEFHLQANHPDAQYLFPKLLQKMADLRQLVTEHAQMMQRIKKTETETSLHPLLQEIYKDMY

[3] = biological target: T3, Peroxisome proliferator-activated receptor gamma (Homo sapiens, UniProt P37231); test: Agonist activity at Gal4-fussed PPARgamma expressed in human HEK293 cells by reporter gene assay; assay type: functional, cell-based
T3 sequence (P37231 whole entry): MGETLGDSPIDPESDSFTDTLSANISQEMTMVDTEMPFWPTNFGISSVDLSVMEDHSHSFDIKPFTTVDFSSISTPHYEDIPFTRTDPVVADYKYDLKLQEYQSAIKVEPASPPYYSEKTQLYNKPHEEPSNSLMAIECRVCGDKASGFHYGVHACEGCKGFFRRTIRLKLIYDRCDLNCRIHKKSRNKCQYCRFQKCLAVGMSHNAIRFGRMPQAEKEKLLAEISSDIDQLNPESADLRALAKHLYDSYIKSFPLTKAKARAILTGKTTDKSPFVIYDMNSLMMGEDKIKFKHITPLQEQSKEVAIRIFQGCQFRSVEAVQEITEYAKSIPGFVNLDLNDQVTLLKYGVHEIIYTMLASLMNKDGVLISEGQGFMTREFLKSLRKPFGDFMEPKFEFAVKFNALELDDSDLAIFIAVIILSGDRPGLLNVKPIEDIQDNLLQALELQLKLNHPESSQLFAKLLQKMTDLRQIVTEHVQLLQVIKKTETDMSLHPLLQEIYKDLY

[4] = Selectivity ratio EC50 for Gal4-fussed PPARdelta to EC50 for Gal4-fussed PPARalpha
[5] = test system: Rattus norvegicus; test: Protection against nonalcoholic steatohepatitis progression in 4 weeks choline deficient high-fat diet fed methemoglobinemic Wistar rat assessed as prevention of liver atrophy formation at 1 mg/kg/day, ip administered for 6 weeks by hematoxylin and eosin staining in presence of 40 mg/kg/day, ip of sodium nitrite; assay type: functional, organism-based
How it was run: (§1)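 Rats fed CDHF diet from 6 weeks of age for 4 weeks, then kept on CDHF over a 6-week period with daily ip NaNO2 40 mg/kg to cause methemoglobinemia; treated group also got compound 1 mg/kg/day. Controls were normal chow, CDHF alone and NASH. Housed singly, 12-h light-dark cycle, food and water ad libitum. Endpoints taken at study end.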

[6] = test system: Rattus norvegicus; test: Protection against nonalcoholic steatohepatitis progression in 4 weeks choline deficient high-fat diet fed methemoglobinemic Wistar rat assessed as prevention of nodule formation in liver at 1 mg/kg/day, ip administered for 6 weeks by hematoxylin and eosin staining in presence of 40 mg/kg/day, ip of sodium nitrite; assay type: functional, organism-based; how it was run: as §1
[7] = test system: Rattus norvegicus; test: Protection against nonalcoholic steatohepatitis progression in 4 weeks choline deficient high-fat diet fed methemoglobinemic Wistar rat assessed as effect on features of fatty liver at 1 mg/kg/day, ip administered for 6 weeks by hematoxylin and eosin staining in presence of 40 mg/kg/day, ip of sodium nitrite; assay type: functional, organism-based; how it was run: as §1
[8] = test system: Rattus norvegicus; test: Protection against nonalcoholic steatohepatitis progression in 4 weeks choline deficient high-fat diet fed methemoglobinemic Wistar rat assessed as prevention of liver fibrosis at 1 mg/kg/day, ip administered for 6 weeks by Masson Trichrome staining in presence of 40 mg/kg/day, ip of sodium nitrite; assay type: functional, organism-based; how it was run: as §1
[9] = test system: Rattus norvegicus; test: Protection against nonalcoholic steatohepatitis progression in 4 weeks choline deficient high-fat diet fed methemoglobinemic Wistar rat assessed as prevention of liver necrosis at 1 mg/kg/day, ip administered for 6 weeks by Masson Trichrome staining in presence of 40 mg/kg/day, ip of sodium nitrite; assay type: functional, organism-based; how it was run: as §1
[10] = test system: Rattus norvegicus; test: Protection against nonalcoholic steatohepatitis progression in 4 weeks choline deficient high-fat diet fed methemoglobinemic Wistar rat assessed as increase of aspartate amino transferase level at 1 mg/kg/day, ip administered for 6 weeks in presence of 40 mg/kg/day, ip of sodium nitrite; assay type: functional, organism-based; how it was run: as §1
[11] = test system: Rattus norvegicus; test: Protection against nonalcoholic steatohepatitis progression in 4 weeks choline deficient high-fat diet fed methemoglobinemic Wistar rat assessed as increase of alanine transaminase level at 1 mg/kg/day, ip administered for 6 weeks in presence of 40 mg/kg/day, ip of sodium nitrite; assay type: functional, organism-based; how it was run: as §1
[12] = test system: Rattus norvegicus; test: Protection against nonalcoholic steatohepatitis progression in 4 weeks choline deficient high-fat diet fed methemoglobinemic Wistar rat assessed as increase of alkaline phosphatase level at 1 mg/kg/day, ip administered for 6 weeks in presence of 40 mg/kg/day, ip of sodium nitrite; assay type: functional, organism-based; how it was run: as §1
[13] = test system: Rattus norvegicus; test: Protection against nonalcoholic steatohepatitis progression in 4 weeks choline deficient high-fat diet fed methemoglobinemic Wistar rat assessed as increase of liver function at 1 mg/kg/day, ip administered for 6 weeks in presence of 40 mg/kg/day, ip of sodium nitrite; assay type: functional, organism-based; how it was run: as §1

SMILES | EC50 [1] [nM] | EC50 [2] [nM] | EC50 [3] [nM] | further results
CC[C@@H](Cc1ccc(OC)c(CNC(=O)c2ccc(Oc3ccc(F)cc3)cc2)c1)C(=O)O | 5 | 300 | 920 | Ratio EC50 [4]: 25; Activity [5]: Active; Activity [6]: Active; Activity [7]: inactive; Activity [8]: Active; Activity [9]: Active; Activity [10]: Active; Activity [11]: Active; Activity [12]: Active; Activity [13]: Active
CC[C@@H](Cc1ccc(OC)c(CNC(=O)c2ccc(Oc3ccc(Cl)cc3)cc2)c1)C(=O)O | 15 | 580 | 830 | –
CC[C@@H](Cc1ccc(OC)c(CNC(=O)c2ccc(Oc3ccc(Br)cc3)cc2)c1)C(=O)O | 29 | 800 | 990 | –
CCC(Cc1ccc(OC)c(CNC(=O)c2ccc(Oc3ccccc3)cc2)c1)C(=O)O (racemic) | 8.8 | 120 | 820 | –
CCC(Cc1ccc(OC)c(CNC(=O)c2ccc(OC(F)(F)F)cc2)c1)C(=O)O (racemic) | 12 | 110 | 4400 | –
CCC(Cc1ccc(OC)c(CNC(=O)c2cccc(Oc3ccccc3)c2)c1)C(=O)O (racemic) | 41 | 4800 | 4600 | –
CCC(Cc1ccc(OC)c(CNC(=O)c2ccccc2Oc2ccccc2)c1)C(=O)O (racemic) | 3600 | > 10000 | > 10000 | –
CCC(Cc1ccc(OC)c(CNC(=O)c2cccc(-c3ccccc3)c2)c1)C(=O)O (racemic) | 74 | 4100 | 710 | –
CCC(Cc1ccc(OC)c(CNC(=O)c2ccccc2-c2ccccc2)c1)C(=O)O (racemic) | 3600 | > 10000 | > 10000 | –
CCC(Cc1ccc(OC)c(CNC(=O)c2ccc(OCc3ccccc3)cc2)c1)C(=O)O (racemic) | 52 | 1400 | 460 | –
CCC(Cc1ccc(OC)c(CNC(=O)c2ccc(OCCc3ccccc3)cc2)c1)C(=O)O (racemic) | 60 | 1400 | 780 | –
CCC(Cc1ccc(OC)c(CNC(=O)c2ccc(C)cc2)c1)C(=O)O (racemic) | – | 360 | 9600 | –
CCC(Cc1ccc(OC)c(CNC(=O)c2ccccc2)c1)C(=O)O (racemic) | – | – | > 10000 | –
CCC(Cc1ccc(OC)c(CNC(=O)c2ccc(-c3ccccc3)cc2)c1)C(=O)O (racemic) | 7.6 | – | 340 | –
